# From PubChem
# MrgX1 ag = activates human MrgX1 receptor signaling; MrgX1-HEK293 cells, Fluo-4 calcium fluorescence, agonist mode; stronger effect = higher value; B-score at 10 µM; 310,000 compounds, 0.44% hits; AID 588627;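 active = calcium response B-score plate-corrected fluorescence ratio at least 3 library SD, with starting fluorescence B-score inside 5 SD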
# Target sequence (Q96LB2 whole entry, looked up): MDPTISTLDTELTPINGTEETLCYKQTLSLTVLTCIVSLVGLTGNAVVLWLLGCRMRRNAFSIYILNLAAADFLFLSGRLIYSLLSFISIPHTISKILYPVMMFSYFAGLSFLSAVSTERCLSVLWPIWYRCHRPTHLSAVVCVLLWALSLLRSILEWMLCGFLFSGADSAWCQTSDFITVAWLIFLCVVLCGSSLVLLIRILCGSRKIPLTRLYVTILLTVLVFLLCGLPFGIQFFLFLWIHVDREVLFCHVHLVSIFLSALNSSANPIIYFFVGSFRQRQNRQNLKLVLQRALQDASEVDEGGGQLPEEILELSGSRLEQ
#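 Material: MrgX1-expressing HEK293 cells / Dosing: compound as first of three additions / Incubation: overnight seeding, then 1 h dark dye loading / Signal: Fluo-4 NW calcium fluorescence / Evaluation: B-scored fluorescence response ratio / Benchmarks: positive and negative control wells on each plate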
# RGS4 pot = RGS4 potentiation or activation; HEK293 M3R/inducible RGS4, carbachol calcium flux Fluo4; stronger effect = lower value; B-score at 10 µM; 310,000 compounds, 0.92% hits;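 active = B-score of the integrated calcium signal more than 4 SD below the library mean, with starting fluorescence not abnormally high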;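 note: negative B-score means reduced calcium response which marks RGS4 activation or potentiation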
#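 Assay system: Inducible-RGS4 HEK293 cells carrying M3 receptor | Schedule: Compound preincubation 20 min at room temperature before agonist | Signal: Kinetic calcium fluorescence imaging with Fluo4-AM dye, 2 µM | Read-out basis: B score from integrated fluorescence ratio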
# MrgX1 allo act = human MrgX1 positive allosteric modulation, primary screen. 310,000 compounds, 0.63% hits. B-score at 10 µM. Q96LB2. AID 588675. MrgX1-HEK293, Fluo-4 calcium flux, FDSS; stronger effect = higher value;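 active = plate-corrected calcium response at least 3 library SD above typical, normal starting fluorescence, not activating the receptor alone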;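 note: compound read alongside a low EC10 to EC30 dose of BAM8-22 agonist; peak minus trough fluorescence over baseline measured at the second addition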
# RGS4 inh = human RGS4 inhibition; B-score at 10 µM; HEK293 M3R/RGS4 inducible, Fluo-4 calcium flux; stronger effect = higher value; triggered by carbachol at its EC20; P49798; 310,000 compounds, 0.45% hits;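 active = B-score, a plate-corrected calcium signal, over three deviations above library mean, with baseline fluorescence within five deviations of library mean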;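 note: RGS4 expression induced by doxycycline in cells with stable M3 receptor; B-score is computed from the integrated fluorescence ratio over baseline after carbachol; higher B-score means a larger calcium signal and so more RGS4 inhibition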
# Target sequence (P49798 whole entry, looked up): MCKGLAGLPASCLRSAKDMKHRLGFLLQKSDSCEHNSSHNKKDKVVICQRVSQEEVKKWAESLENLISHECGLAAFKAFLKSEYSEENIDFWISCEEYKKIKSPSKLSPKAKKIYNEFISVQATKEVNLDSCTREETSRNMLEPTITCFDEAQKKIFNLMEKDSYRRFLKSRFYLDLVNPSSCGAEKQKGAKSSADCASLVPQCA
# MrgX1 antagonist = human MrgX1 receptor antagonism, primary screen; Q96LB2; MRGX1-HEK293 calcium flux, Fluo-4, BAM8-22 antagonism; stronger effect = lower value; B-score at 10 µM; 310,000 compounds, 1.3% hits; AID 588676;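 active = calcium-response B-score plate-corrected more than 3 library SD below zero, starting fluorescence within 5 deviations, no agonist response on first addition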;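 note: peak minus trough fluorescence over baseline after final BAM8-22 challenge near maximal dose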
# RGS4 inh valid = RGS4 inhibitor validation | shares compounds with RGS4 inh | HEK293 M3R/RGS4, carbachol calcium Fluo-4 fluorescence; carbachol added at its EC20; 0 = buffer wells, 100 = carbachol control | calcium response, % at 10 µM | 1,700 compounds, 65% hits;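 active = duplicate-averaged calcium response above the buffer-only control mean plus 5 SD of those controls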;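 note: integrated fluorescence ratio F max minus min over baseline F0; higher response in RGS4-induced cells means RGS4 inhibition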
# M3R Ca ctr = checks RGS4 inhibitor effects in non-induced HEK293 M3R cells. shares compounds with RGS4 inh. carbachol calcium Fluo-4; submaximal (EC20) carbachol stimulus; buffer wells 0%, carbachol control wells 100%. activity (percent), % at 10 µM. 1,900 compounds, 20% hits; call rule not given here;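 note: RGS4 induction absent so cells express M3R without RGS4; higher means more calcium signal and flags a non-specific hit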
# RGS4 inh ctr2 = second RGS4 inhibitor counter-screen in uninduced cells lacking carbachol. shares compounds with RGS4 inh. HEK293 M3R/RGS4 non-induced, Fluo-4 calcium, no carbachol; normalised: buffer wells 0%, carbachol wells 100%. calcium response (agonist-mode artifact), % at 10 µM. 1,900 compounds, 22% hits. AID 493001;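 active = duplicate-averaged calcium rise in uninduced cells above buffer wells' mean plus 5 SD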
# The depositor's hits bear a star; i = inactive; / = no result shown. Only some compounds are listed: those with a hit (about 3.5% of all), similar ones and a draw of the others.
SMILES,MrgX1 ag,RGS4 pot,MrgX1 allo act,RGS4 inh,MrgX1 antagonist,RGS4 inh valid,M3R Ca ctr,RGS4 inh ctr2
COc1ccc(CN2CCN(C(=O)c3cccc4ccccc34)CC2)c(OC)c1OC,i,i,i,i,i,/,/,/
CC(OC(=O)c1cc(Br)ccc1O)C(=O)Nc1ccc(S(=O)(=O)N2CCCC2)cc1 (stereo not given),i,i,i,i,i,/,/,/
Cc1cccc(C(=O)NC(=S)Nc2ccccc2C(=O)O)c1,i,i,i,i,i,/,/,/
CCc1ccc2c(Cl)c(C(=O)N/N=C/c3c[nH]c4ccccc34)sc2c1,i,i,i,4.8*,i,18%*,40%*,8.5%*
CCOC(=O)Cc1csc(SCC(=O)NC2CCC(C)CC2)n1 (stereo not given),i,i,i,i,i,/,/,/
Nn1c(Cc2cccc3ccccc23)nnc1SCCOc1ccc(Br)cc1,i,i,i,i,i,i,i,i
COc1ccc(-c2c(-c3ccc(OCC(=O)NN)cc3O)n[nH]c2C(F)(F)F)cc1,i,i,i,12*,i,28%*,29%*,i
Cc1ccc(Cc2nnc(SCC(=O)Nc3ccccc3Cl)[nH]c2=O)cc1,i,i,i,i,i,/,/,/
NC(=O)CSc1oc(-c2ccco2)nc1S(=O)(=O)c1ccc(Br)cc1,i,i,i,i,i,/,/,/
COc1ccc2cc(-c3[nH]ncc3CN3CCCN(c4ccccc4)CC3)ccc2c1,i,i,i,5.5*,i,20%*,40%*,i
CCOC(=O)CCCNC(=O)CSc1nc2ccc(OCC)cc2[nH]1,i,i,i,i,i,/,/,/
CCN(CC)CCCN1C(=O)CSC1c1ccc([N+](=O)[O-])cc1 (stereo not given),i,i,i,i,i,/,/,/
O=C1CCC/C(=N/Nc2ccc(Cl)cc2)C1,i,i,i,i,i,/,/,/
COc1ccc(CCNC(=O)C(C)n2nc(C)n3c(cc4occc43)c2=O)cc1OC (stereo not given),i,i,i,i,i,/,/,/
Cc1ccc(N2C(=O)C3C4CC(=O)C(c5ccccc54)C3C2=O)cc1C (stereo not given),i,i,i,i,i,/,/,/
CCC(C)NS(=O)(=O)c1cc2c3c(c1)CCN3C(=O)CC2 (stereo not given),i,i,i,i,i,/,/,/
COc1ccc2c(c1)Cc1sc(NC(=O)c3ccco3)nc1-2,i,i,i,i,i,/,i,i
C#CCOCCOCCOCCNc1nc(N2CCN(C(=O)CCCCCCCCCCNC(=O)[C@@H](CCSC)n3cc(CCO)nn3)CC2)nc(N2CCN(C(=O)CCCCCCCCCCNC(=O)[C@H](CCCN=C(N)N)n3cc(C[C@@H](C)CC)nn3)CC2)n1,i,/,i,/,i,/,/,/
CC1(C)CC(=O)c2sc(NC(=O)CCS(=O)(=O)c3ccccc3)nc2C1,i,i,i,4.7*,i,7.5%*,i,i
N#CC1=C(N)Oc2c(O)cc3ccccc3c2C1c1ccsc1 (stereo not given),i,i,i,14*,i,40%*,33%*,i
Cc1sc(C(C2C(=O)CC(C)(C)CC2=O)C2C(=O)CC(C)(C)CC2=O)cc1[N+](=O)[O-],i,i,i,24*,i,90%*,50%*,62%*
Cc1ccc(SCc2[nH]nc3c2C2(C(=O)Nc4ccc(F)cc42)C(C#N)=C(N)O3)cc1 (stereo not given),i,i,i,i,i,/,i,i
COC(=O)c1ccc(COc2ccccc2/C=C(\C#N)C(=O)Nc2ccc(C)cc2C)cc1,i,i,i,i,i,i,i,i
CCc1ccc2[nH]c(=O)c(CN(Cc3ccccc3OC)Cc3nnnn3Cc3ccco3)cc2c1,i,i,i,i,i,i,i,18%*
CCc1ccc(/C=C2\SC(=S)N(CCCC(=O)Nc3ccccc3C(=O)O)C2=O)cc1,i,i,i,i,i,/,/,/
SMILES,MrgX1 ag,RGS4 pot,MrgX1 allo act,RGS4 inh,MrgX1 antagonist,RGS4 inh valid,M3R Ca ctr,RGS4 inh ctr2
COC(=O)c1sc(NC(=O)C(C)C)c(C(=O)OC)c1C,i,i,i,i,i,/,/,/
CCn1nc(C)c(CNC(=O)C2CCC(=O)N(CCc3ccc(OC)cc3)C2)c1C (stereo not given),i,i,i,i,i,/,/,/
Oc1c(Cl)cc(Cl)cc1C=Nc1ccc(N2CCOCC2)cc1,i,i,i,5*,i,i,i,93%*
COc1ccc(NC(=S)N2CCC(NC(=O)c3cccc(C)c3)CC2)cc1,i,i,i,i,i,/,/,/
O=C(CC1C(=O)N(c2ccccc2)C(=O)N1C1CCCCC1)Nc1ccccc1 (stereo not given),i,i,i,i,i,/,/,/
COc1cc2oc(=O)ccc2c(OC)c1CC(O)C(C)(C)O (stereo not given),i,i,i,i,i,/,/,/
Cc1cccc(Nc2nc(N3CCCC3)nc(N3CCCC3)n2)c1,i,i,i,i,i,i,i,i
Cc1ccc(/C=C/c2nc3ccccc3[nH]2)o1,i,i,i,14*,i,i,i,i
O=[N+]([O-])/C=C/c1cn(Cc2ccc(F)cc2)c2ccccc12,i,i,7.4*,6*,i,42%*,i,68%*
CCc1cccc(NC(=O)Cn2c(=O)n(CCC(=O)NCC3CCCO3)c(=O)c3cc(OC)c(OC)cc32)c1 (stereo not given),i,i,i,i,i,/,/,/
O=C(CSc1nc2c(cnn2-c2ccc(F)cc2)c(=O)[nH]1)N1CCCc2ccccc21,i,i,i,i,i,i,i,i
CC(=O)N1c2ccccc2C2(C)C(C1(C)C)C2(Cl)Cl (stereo not given),i,i,i,i,i,/,/,/
COc1ccc(S(=O)(=O)Nc2ccc(S(=O)(=O)Nc3ccc(F)cc3)cc2)cc1C,i,i,i,5*,i,22%*,i,i
CCOC(=O)CSC1=NC(=O)/C(=C\c2ccc(OC(C)=O)cc2)S1,i,i,i,18*,i,38%*,i,9.0%*
CC/C(=N/O)C(=O)c1ccc(Br)cc1,i,i,i,i,i,/,/,/
Cc1ccc(S(=O)(=O)N2CCCCC2CCNC(=O)C(=O)Nc2ccccc2F)cc1 (stereo not given),i,i,i,i,i,/,/,/
CCOC(=O)c1c(-c2ccc(C)o2)csc1NC(=S)NC(=O)N(C)C,i,i,i,21*,i,i,i,i
